Measured values pooled from the literature.
Protocols differ between the studies behind these lines.
Target: Serine/threonine-protein kinase 38-like (STK38L, Homo sapiens, UniProt Q9Y2H1)

SMILES	test	conditions	remaining binding [%]
Cc1cc(C)c(-n2ccn3nc(-c4cccnc4)cc23)cc1NC(=O)c1cc(C#N)cc(S(F)(F)(F)(F)F)c1	binding, competition with immobilised ligand	0.1 µM	98.9
Cc1cnc(Nc2ccc(C(=O)N3CCC(N4CCCC4)CC3)cc2)nc1-c1cc2ccccc2s1	binding, competition with immobilised ligand	1 µM	100
FC(F)(F)Oc1cccc(-c2cnc3ccc(-c4ccncc4)nn23)c1	cell-free assay, competition with immobilised ligand	5 µM	89
O=S(=O)(NC1CCC(c2cc(F)ccc2F)(S(=O)(=O)c2ccc(Cl)cc2)CC1)C(F)(F)F (stereo not shown)	binding, competition with immobilised ligand	1 µM	75
COc1cnc(Nc2cccc(S(N)(=O)=O)c2)nc1N1CCN(c2ccccc2)CC1	binding, competition with immobilised ligand	1 µM	96
O=C(NCCCN1CCOCC1)c1ccc(Nc2ncc(Cl)c(-c3ccc(Cl)s3)n2)cc1	binding, competition with immobilised ligand	1 µM	82
Cc1nccc(COC(=O)N2C[C@@H]3[C@@H](CNC(=O)c4ccc5[nH]nnc5c4)[C@@H]3C2)n1	cell-free assay, competition with immobilised ligand	1 µM	70
N[C@@H]1CCN(c2nccc(-c3cnn4ncccc34)n2)C1	binding	1 µM	100
CC1=C(C#N)[C@@H](c2ccc3[nH]nc(C)c3c2)C(C#N)=C(c2ccc(Cl)cc2)N1	binding, competition with immobilised ligand	1 µM	100
CCN1CCN(Cc2ccc(C(=O)Nc3ccc(C)c(Oc4ccc5c(c4)CC(=O)N5)c3)cc2C(F)(F)F)CC1	binding, competition with immobilised ligand	1 µM	100
CN(c1nccc(-c2cnn3ncccc23)n1)C1CC1	binding	1 µM	100
C=CC(=O)N1CCC(C(=O)NCC(=O)N2CCN(c3nc(-c4cnc(N)nc4C(F)F)nc(N4CCOCC4)n3)CC2)CC1	binding, competition with immobilised ligand	1 µM	97
c1cnn2ncc(-c3ccnc(N4CCC45COC5)n3)c2c1	binding	1 µM	78
O=C(NC[C@@H]1[C@H]2CN(C(=O)OCc3cc(C(F)(F)F)cc(C(F)(F)F)c3)C[C@@H]12)c1ccc2[nH]nnc2c1	cell-free assay, competition with immobilised ligand	1 µM	45
F[C@@H]1CCN(c2nccc(-c3cnn4ncccc34)n2)C1	binding	1 µM	100
Cc1cc(NC(=O)c2cccc(S(F)(F)(F)(F)F)c2)cc(-n2ccn3nc(-c4cccnc4)cc23)c1	cell-free assay, competition with immobilised ligand	1 µM	100
CN(C)c1nccc(-c2cnc3ncccn23)n1	binding	1 µM	100
O=C(Nc1c[nH]nc1C(=O)NC1CCNCC1)c1cc(F)cc(F)c1	binding, competition with immobilised ligand	1 µM	93
CN(C)c1nccc(-c2cnn3ncccc23)n1	binding	1 µM	85
O=C(c1ccc(Nc2ncc(Cl)c(-c3ccc(Cl)s3)n2)cc1)N1CCC(N2CCCC2)CC1	binding, competition with immobilised ligand	1 µM	84
COc1ccc2cc(OCC3(C(=O)O)CN(C(=O)c4ccc(F)cc4)C3)ccc2c1	binding, competition with immobilised ligand	1 µM	86
C[C@@H]1CCN(c2nccc(-c3cnn4ncccc34)n2)C1	binding	1 µM	100
